Data as given in ChEMBL document CHEMBL3244344, “Nucleoside conjugates as potential antitumor agents. 2. Synthesis and biological activity of 1-(beta-D-arabinofuranosyl)cytosine conjugates of prednisolone and prednisone” (J Med Chem, 1979).

Key:
L1210 [1] = experiment: Antitumor activity against mouse L1210 cells allografted in C3D2F1/J mouse assessed as median survival time at 25 mg/kg, ip qd administered for 5 days (reference value: 8 days); type: functional; settings: route intraperitoneal
L1210 [2] = experiment: Cytotoxicity against mouse L1210 cells assessed as growth inhibition measured at 72 hrs by trypan blue exclusion assay; type: functional; settings: L1210, 72 h, read-out: ED50 (the source's name)
How it was run: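 L1210 mouse lymphoid leukemia cells seeded at 2–3 × 10⁵ cells/mL in RPMI 1640 + 10% fetal calf serum with compound (from Me2SO stock, final Me2SO 0.5%, compound 100 μM or lower). Viable cells counted by 0.05% Trypan blue exclusion in a hemocytometer at 24, 48, 72 h. Treated/untreated density ratio. ED50 at 72 h interpolated from response curves of three separate experiments.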

Mus musculus [3] = experiment: Toxicity in C3D2F1/J mouse allografted with mouse L1210 cells assessed as body weight change at 18.2 mg/kg, ip qd administered for 5 days measured on day 8 (reference value: 1.81 +/- 0.79 g); type: organism-based; parameters: dose 18.2 mg/kg, route intraperitoneal; settings: in vivo, 120 h
L1210 [4] = experiment: Antitumor activity against mouse L1210 cells allografted in C3D2F1/J mouse assessed as increase in life span at 18.2 mg/kg, ip qd administered for 5 days co-administered with 27 mg/kg prednisolone relative to control; type: functional
L1210 [5] = experiment: Antitumor activity against mouse L1210 cells allografted in C3D2F1/J mouse assessed as median survival time at 18.2 mg/kg, ip qd administered for 5 days co-administered with 27 mg/kg prednisolone (reference value: 9 days); type: functional
L1210 [6] = experiment: Antitumor activity against mouse L1210 cells allografted in C3D2F1/J mouse assessed as median survival time at 18.2 mg/kg, ip qd administered for 5 days (reference value: 10 days); type: functional; settings: route intraperitoneal
Mus musculus [7] = experiment: Toxicity in C3D2F1/J mouse allografted with mouse L1210 cells assessed as body weight change at 18.3 mg/kg, ip qd administered for 5 days measured on day 8 co-administered with 27 mg/kg prednisone (reference value: 1.81 +/- 0.79 g); type: organism-based; settings: in vivo, 120 h
Mus musculus [8] = experiment: Toxicity in C3D2F1/J mouse allografted with mouse L1210 cells assessed as body weight change at 25 mg/kg, ip qd administered for 5 days measured on day 8 (reference value: 1.81 +/- 0.79 g); type: organism-based; parameters: dose 25 mg/kg, route intraperitoneal; settings: in vivo, 120 h
L1210 [9] = experiment: Antitumor activity against mouse L1210 cells allografted in C3D2F1/J mouse assessed as increase in life span at 18.2 mg/kg, ip qd administered for 5 days relative to control; type: functional; settings: 120 h, route intraperitoneal
Mus musculus [10] = experiment: Toxicity in C3D2F1/J mouse allografted with mouse L1210 cells assessed as body weight change at 18.2 mg/kg, ip qd administered for 5 days measured on day 8 co-administered with 27 mg/kg prednisolone (reference value: 1.81 +/- 0.79 g); type: organism-based; settings: in vivo, 120 h
L1210 [11] = experiment: Antitumor activity against mouse L1210 cells allografted in C3D2F1/J mouse assessed as median survival time at 18.3 mg/kg, ip qd administered for 5 days co-administered with 27 mg/kg prednisone (reference value: 9 days); type: functional
L1210 [12] = experiment: Antitumor activity against mouse L1210 cells allografted in C3D2F1/J mouse assessed as increase in life span at 50 mg/kg, ip qd administered for 5 days relative to control; type: functional; settings: 120 h, route intraperitoneal
Mus musculus [13] = experiment: Toxicity in C3D2F1/J mouse allografted with mouse L1210 cells assessed as body weight change at 50 mg/kg, ip qd administered for 5 days measured on day 8 (reference value: 1.81 +/- 0.79 g); type: organism-based; parameters: dose 50 mg/kg, route intraperitoneal; settings: in vivo, 120 h
L1210 [14] = experiment: Antitumor activity against mouse L1210 cells allografted in C3D2F1/J mouse assessed as increase in life span at 25 mg/kg, ip qd administered for 5 days relative to control; type: functional; settings: 120 h, route intraperitoneal
L1210 [15] = experiment: Antitumor activity against mouse L1210 cells allografted in C3D2F1/J mouse assessed as increase in life span at 18.3 mg/kg, ip qd administered for 5 days co-administered with 27 mg/kg prednisone relative to control; type: functional
L1210 [16] = experiment: Antitumor activity against mouse L1210 cells allografted in C3D2F1/J mouse assessed as median survival time at 50 mg/kg, ip qd administered for 5 days (reference value: 9 days); type: functional; settings: route intraperitoneal
Mus musculus [17] = experiment: Toxicity in C3D2F1/J mouse allografted with mouse L1210 cells assessed as body weight change at 27 mg/kg, ip qd administered for 5 days measured on day 8 (reference value: 1.81 +/- 0.79 g); type: organism-based; parameters: dose 27 mg/kg, route intraperitoneal; settings: in vivo, 120 h
L1210 [18] = experiment: Antitumor activity against mouse L1210 cells allografted in C3D2F1/J mouse assessed as median survival time at 27 mg/kg, ip qd administered for 5 days (reference value: 10 days); type: functional; settings: route intraperitoneal
L1210 [19] = experiment: Antitumor activity against mouse L1210 cells allografted in C3D2F1/J mouse assessed as increase in life span at 27 mg/kg, ip qd administered for 5 days relative to control; type: functional; settings: 120 h, route intraperitoneal

SMILES	MST (L1210 [1]) [days]	EC50 (L1210 [2]) [µM]	Activity (Mus musculus [3]) [g]	ILS (L1210 [4]) [%]	MST (L1210 [5]) [days]	MST (L1210 [6]) [days]	Activity (Mus musculus [7]) [g]	Activity (Mus musculus [8]) [g]	ILS at 18.2 mg/kg (L1210 [9]) [%]	Activity (Mus musculus [10]) [g]	MST (L1210 [11]) [days]	ILS at 50 mg/kg (L1210 [12]) [%]	Activity (Mus musculus [13]) [g]	ILS at 25 mg/kg (L1210 [14]) [%]	ILS (L1210 [15]) [%]	MST (L1210 [16]) [days]	Activity (Mus musculus [17]) [g]	MST (L1210 [18]) [days]	ILS at 27 mg/kg (L1210 [19]) [%]
Nc1ccn([C@@H]2O[C@H](CO)[C@@H](O)[C@@H]2O)c(=O)n1 [CYTARABINE]	9.5	0.1	-3.64	40	14	14.5	-1.25	-3.8	45	-2.46	13	11.1	-4.2	18.8	44	10	–	–	–
C[C@]12C=CC(=O)C=C1CC[C@@H]1[C@@H]2[C@@H](O)C[C@@]2(C)[C@H]1CC[C@]2(O)C(=O)CO [PREDNISOLONE]	–	100	–	–	–	–	–	–	–	–	–	–	–	–	–	–	-0.85	9.5	-5
C[C@]12C=CC(=O)C=C1CC[C@@H]1[C@@H]2C(=O)C[C@@]2(C)[C@H]1CC[C@]2(O)C(=O)CO [PREDNISONE]	–	> 100	–	–	–	–	–	–	–	–	–	–	–	–	–	–	-1.01	9.5	-5
